Measured values from ChEMBL document CHEMBL1122650, “Synthesis and central nervous system properties of 2-[(alkoxycarbonyl)amino]-4(5)-phenyl-2-imidazolines” (J Med Chem, 1984).
The source made the active and inactive calls. The rule behind the calls is not given here.

Columns and labels:
[1] = Compound was evaluated for lethal dose in mouse in groups of ten (values in parentheses indicates 95% confidence limits); format: toxicity, organism-based; conditions: in vivo
Mus musculus [2] = organism: Mus musculus; assay: Evaluated for antagonism of reserpine induced hypothermia; format: functional
How it was run: (§1)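 Male HLa (ICR) BR mice, 18-24 g, in groups of eight; reserpine 5 mg/kg ip given 2 h before oral test compound as aqueous solution. Rectal temperature taken hourly; 1-4-h hypothermia assessed by analysis of variance.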

Mus musculus [3] = assay: Mouse behavior activity was determined; I=inactive at a dose of 50 mg/Kg; format: functional, organism-based
[4] = HPLC capacity factor (k'); format: ADME
Mus musculus [5] = organism: Mus musculus; assay: Compound was evaluated for maximal electroshock antagonism (MES) against mice; Inactive; format: functional, organism-based
How it was run: (§2)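 Male HLa (ICR) BR mice, groups of eight to ten, dosed ip (aqueous solution) 15 min before transcorneal electroshock (50 mA, 0.2 s). End point: abolition of tonic hind-limb extension; quantal ED50 by Litchfield-Wilcoxon.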

Mus musculus [6] = organism: Mus musculus; assay: Compound was evaluated for antagonism of reserpine induced hypothermia; Inactive.; format: functional, organism-based; how it was run: as §1
Mus musculus [7] = organism: Mus musculus; assay: Mouse behavior activity was determined; Dwk= Depressant Weak.; format: functional, organism-based
How it was run: (§3)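 Male Simonsen (ICR) fBR mice, 18-24 g, groups of three, given 3, 10, 30, 100, 300 or 1000 mg/kg ip as aqueous solution and observed for behavioral profile; deaths followed up to 7 days.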

[8] = Lethal dose in mouse, in groups of ten; format: toxicity, organism-based; conditions: in vivo
Mus musculus [9] = assay: Compound was evaluated in vivo for reserpine hypothermia after oral administration in mouse Minimum active dose was reported; Inactive; format: functional, organism-based; how it was run: as §1
Mus musculus [10] = organism: Mus musculus; assay: Compound was evaluated for maximal electroshock antagonism (MES) against mice; format: functional; how it was run: as §2
Mus musculus [11] = organism: Mus musculus; assay: Mouse behavior activity was determined; D=-Depressant.; format: functional, organism-based; how it was run: as §3
Mus musculus [12] = organism: Mus musculus; assay: Righting ability was determined in mice before rapid rolling (unaroused);; format: functional
How it was run: (§4)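 Male Simonsen (ICR) fBR mice, 18-24 g, groups of ten, dosed with aqueous compound. Righting ability checked before (unaroused) and after (aroused) rapid rolling in the hand; ED50 by Litchfield-Wilcoxon method.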

Mus musculus [13] = organism: Mus musculus; assay: Righting ability was determined in mice after rapid rolling (aroused); format: functional; how it was run: as §4
Mus musculus [14] = organism: Mus musculus; assay: Mouse behavior activity was determined; ST= Stimulant, D = Depressant; format: functional, organism-based; how it was run: as §3
Mus musculus [15] = organism: Mus musculus; assay: Compound was evaluated for antagonism of reserpine induced hypothermia; I = inactive; format: functional, organism-based; how it was run: as §1
Mus musculus [16] = organism: Mus musculus; assay: Compound was evaluated for maximal electroshock antagonism (MES) against mice (values in parentheses indicates 95% confidence limits); format: functional
How it was run: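 Male HLa (ICR) BR mice, groups of eight to ten, given compound ip as aqueous solution 15 min before transcorneal electroshock (50 mA, 0.2 s). End point was abolition of tonic hind-limb extension; quantal ED50 derived by Litchfield-Wilcoxon.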

Mus musculus [17] = organism: Mus musculus; assay: Evaluated for antagonism of reserpine induced hypothermia;I= Inactive; format: functional, organism-based; how it was run: as §1
Mus musculus [18] = organism: Mus musculus; assay: Mouse behavior activity was determined; Stimulant-Depressant Weak; format: functional, organism-based; how it was run: as §3
Mus musculus [19] = organism: Mus musculus; assay: Mouse behavior activity was determined; ST = Stimulant(Weak); format: functional, organism-based
How it was run: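 Male Simonsen (ICR) fBR mice (18-24 g) given 3, 10, 30, 100, 300 or 1000 mg/kg ip as aqueous solution and observed for behaviour in groups of three.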

Mus musculus [20] = assay: Compound was evaluated in vivo for reserpine hypothermia after oral administration in mouse. Minimum active dose was reported, with the percent reversal at 10 mg/kg in parenthesis.; format: functional
How it was run: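 Male HLa (ICR) BR mice (18-24 g), groups of eight, dosed ip with 5 mg/kg reserpine 2 h before oral test compound given as aqueous solution. Rectal temperature measured hourly; 1-4-h thermia assessed by analysis of variance.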

[21] = target: Norepinephrine transporter (Rattus norvegicus, UniProt Q9WTR4); assay: (§5) Inhibition of the NE [3H]norepinephrine uptake by rat brain slices In vitro; format: tissue-based
Norepinephrine transporter, sequence (Q9WTR4 whole entry): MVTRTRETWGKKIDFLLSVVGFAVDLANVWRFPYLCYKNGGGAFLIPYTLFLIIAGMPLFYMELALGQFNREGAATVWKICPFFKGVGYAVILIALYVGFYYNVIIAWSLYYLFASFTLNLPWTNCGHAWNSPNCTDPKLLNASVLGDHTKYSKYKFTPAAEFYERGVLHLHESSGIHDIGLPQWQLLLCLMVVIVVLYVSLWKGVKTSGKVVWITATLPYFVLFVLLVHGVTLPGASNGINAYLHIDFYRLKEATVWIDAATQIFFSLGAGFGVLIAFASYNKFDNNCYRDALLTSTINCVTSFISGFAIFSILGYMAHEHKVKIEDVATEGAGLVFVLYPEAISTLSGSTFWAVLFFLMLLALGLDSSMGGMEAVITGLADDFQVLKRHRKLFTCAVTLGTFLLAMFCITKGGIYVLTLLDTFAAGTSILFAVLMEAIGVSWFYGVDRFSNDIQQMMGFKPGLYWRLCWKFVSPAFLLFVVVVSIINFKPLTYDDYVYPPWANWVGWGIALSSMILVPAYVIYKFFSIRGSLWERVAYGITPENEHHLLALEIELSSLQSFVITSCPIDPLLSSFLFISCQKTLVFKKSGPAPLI
How it was run: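 Rat cerebral cortex slices at 5 mg tissue/mL Krebs-Henseleit buffer, incubated at 37 °C; blanks incubated at 4 °C, controls without drug. After 20 min, incubation stopped by filtration and tissue radioactivity measured. IC50 taken from linear regression of uptake inhibition.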

Mus musculus [22] = assay: Reserpine hypothermia antagonism in mouse administered perorally with 5 mg/kg of reserpine 2 hour prior to test compound administration; format: functional; conditions: route oral
Mus musculus [23] = organism: Mus musculus; assay: (§6) Inhibition of radioactive NE [3H]norepinephrine uptake into mouse heart; format: functional
How it was run: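 Mice received compound ip before iv [3H]NE. At 3 h after [3H]NE, hearts were removed, washed, weighed, dissolved in Protosol and counted as dpm per mg tissue. Dose-response curves derived by linear regression.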

Mus musculus [24] = organism: Mus musculus; assay: Mouse behavior activity was determined; Depressant-Stimulant; format: functional, organism-based; how it was run: as §3
Mus musculus [25] = organism: Mus musculus; assay: Righting ability was determined in mice […] rapid rolling (aroused); format: functional; how it was run: as §4
Mus musculus [26] = organism: Mus musculus; assay: Righting ability was determined in mice before rapid rolling (unaroused); format: functional; how it was run: as §4
Rattus norvegicus [27] = organism: Rattus norvegicus; assay: as §5; format: functional
Mus musculus [28] = organism: Mus musculus; assay: as §6; format: functional; remark: listed apart in the source
How it was run: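 Mice dosed ip (aqueous solution) before iv [3H]NE; hearts removed 3 h after label, washed, weighed, dissolved in Protosol and counted as dpm per mg tissue. Dose-response from linear regression.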

Rattus norvegicus [29] = organism: Rattus norvegicus; assay: Inhibition of the 5-HT [14C]5-HT uptake by rat brain slices In vitro; format: functional
How it was run: (§7)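 Rat cerebral cortex slices, 5 mg tissue per mL Krebs-Henseleit buffer, incubated at 37 °C with [3H]NE or [14C]5-HT; blanks at 4 °C, undosed controls. Stopped after 20 min by filtration; slice radioactivity counted; IC50 from linear regression of uptake inhibition.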

Mus musculus [30] = organism: Mus musculus; assay: Mouse behavior activity was determined; D=Depressant; format: functional, organism-based; how it was run: as §3
Mus musculus [31] = organism: Mus musculus; assay: Mouse behavior activity was determined; Depressant.; format: functional, organism-based; how it was run: as §3
Mus musculus [32] = assay: Compound was evaluated in vivo for reserpine hypothermia after oral administration in mouse. Minimum active dose was reported,; format: functional; how it was run: as §1
Rattus norvegicus [33] = organism: Rattus norvegicus; assay: Inhibition of the NE [3H]Norepinephrine uptake by rat brain slices In vitro; format: functional
Rattus norvegicus [34] = organism: Rattus norvegicus; assay: Inhibition of the 5-HT [14C]5-HT) uptake by rat brain slices In vitro; format: functional; how it was run: as §7
Mus musculus [35] = organism: Mus musculus; assay: Mouse behavior activity was determined;S= Stimulant Weak.; format: functional, organism-based
Mus musculus [36] = organism: Mus musculus; assay: Mouse behavior activity was determined; Depressant; format: functional, organism-based; how it was run: as §3

COC(=O)NC1=NC(c2ccc(O)c(O)c2)CN1 (stereo unspecified)
LD50 [1]: > 1000 mg/kg
HYPO (Mus musculus [2]): >20 mg/kg
Mouse behavior activity (Mus musculus [3]): inactive
Log k' [4]: -1.51

CCCCCCOC(=O)NC1=NC(c2ccc(Cl)cc2)CN1 (stereo unspecified)
ED50 (Mus musculus [5]): inactive
HYPO (Mus musculus [6]): inactive
Mouse behavior activity (Mus musculus [7]): Depressant - weak
LD50 [8]: 200 mg/kg
ED50 (Mus musculus [9]): inactive
Log k' [4]: 2.18

COC(=O)NC1=NC(c2ccccc2C)CN1 (stereo unspecified)
ED50 (Mus musculus [10]): 55 mg/kg
Mouse behavior activity (Mus musculus [11]): Depressant
HYPO (Mus musculus [2]): >20 mg/kg
LD50 [8]: 300 mg/kg
Log k' [4]: 0.16
Loss of righting reflex (Mus musculus [12]): 144 mg/kg
Loss of righting reflex (Mus musculus [13]): 172 mg/kg

O=C1NC(=O)C(c2ccccc2)(c2ccccc2)N1 [PHENYTOIN]
LD50 [1]: 700 mg/kg
Mouse behavior activity (Mus musculus [14]): Stimulant
HYPO (Mus musculus [15]): inactive
ED50 (Mus musculus [16]): 6 mg/kg

CCOC(=O)NC1=NC(c2ccc(O)cc2)CN1C(C)C (stereo unspecified)
ED50 (Mus musculus [5]): inactive
HYPO (Mus musculus [17]): inactive
LD50 [8]: 200 mg/kg
Mouse behavior activity (Mus musculus [18]): Stimulant-Depressant Weak
Log k' [4]: 0.7

CN(C)CCC=C1c2ccccc2CCc2ccccc21 [AMITRIPTYLINE]
LD50 [1]: 70 mg/kg
HYPO (Mus musculus [2]): <0.5 mg/kg
Mouse behavior activity (Mus musculus [19]): Partial stimulant
ED50 (Mus musculus [20]): 8 mg/kg
IC50 [21]: 2500 nM
Reserpine hypothermia (Mus musculus [22]): 0.15 mg/kg
ED50 (Mus musculus [16]): 14 mg/kg
ED50 (Mus musculus [23]): 4.4 mg/kg

CC(C)OC(=O)NC1=NC(c2ccccc2Cl)CN1C (stereo unspecified)
ED50 (Mus musculus [10]): 35 mg/kg
Mouse behavior activity (Mus musculus [24]): Depressant-Stimulant
LD50 [8]: 700 mg/kg
Loss of righting reflex (Mus musculus [25]): 67 mg/kg
Loss of righting reflex (Mus musculus [26]): 46 mg/kg
Log k' [4]: 1.08

CN1CC(c2ccccc2Cl)N=C1N (stereo unspecified)
HYPO (Mus musculus [2]): <0.5 mg/kg
IC50 (Rattus norvegicus [27]): 500 nM
Reserpine hypothermia (Mus musculus [22]): 0.15 mg/kg
ED50 (Mus musculus [28]): 18.3 mg/kg
IC50 (Rattus norvegicus [29]): 30000 nM

COC(=O)NC1=NC(c2ccccc2SC)CN1C (stereo unspecified)
ED50 (Mus musculus [5]): inactive
HYPO (Mus musculus [17]): inactive
LD50 [8]: 200 mg/kg
Mouse behavior activity (Mus musculus [30]): Depressant
Loss of righting reflex (Mus musculus [26]): 70 mg/kg
Log k' [4]: 0.63

COC(=O)NC1=NC(c2ccccc2Cl)CN1C (stereo unspecified)
ED50 (Mus musculus [10]): 28 mg/kg
Mouse behavior activity (Mus musculus [31]): Depressant
LD50 [8]: 238 mg/kg
Loss of righting reflex (Mus musculus [25]): 92 mg/kg
Loss of righting reflex (Mus musculus [26]): 49 mg/kg
Log k' [4]: 0.51

COC(=O)NC1=NC(c2cccc(Cl)c2Cl)CN1C (stereo unspecified)
ED50 (Mus musculus [10]): 30 mg/kg
ED50 (Mus musculus [32]): 23 mg/kg
Log k' [4]: 0.91

NC1=NC(c2c(Cl)cccc2Cl)CN1 (stereo unspecified)
ED50 (Mus musculus [5]): inactive
HYPO (Mus musculus [2]): <0.5 mg/kg
IC50 (Rattus norvegicus [33]): 100 nM
LD50 [8]: 70 mg/kg
Reserpine hypothermia (Mus musculus [22]): 0.15 mg/kg
ED50 (Mus musculus [28]): 6.5 mg/kg
IC50 (Rattus norvegicus [34]): 7800 nM

COC(=O)NC1=NC(c2ccc(Cl)cc2)CN1 (stereo unspecified)
Mouse behavior activity (Mus musculus [35]): Stimulant weak
ED50 (Mus musculus [10]): ~200 mg/kg
LD50 [8]: 500 mg/kg
Log k' [4]: 0.31

COC(=O)NC1=NC2(CCc3ccccc32)CN1 (stereo unspecified)
ED50 (Mus musculus [10]): 75 mg/kg
LD50 [8]: 700 mg/kg
Loss of righting reflex (Mus musculus [26]): 200 mg/kg
Mouse behavior activity (Mus musculus [36]): Depressant
Log k' [4]: 0.3
